Square brackets hold non-standard residues; d marks the D form. Peptide text beside a SMILES is read from it. Phe(4-Cl) = N[C@@H](Cc1ccc(Cl)cc1)C(=O)O
How the values were obtained:
Mus musculus [1] = species: Mus musculus; experiment: Compound was tested for antinociceptive potency using mouse writhing pain assay; assay type: functional
Summary of the method: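 Male Swiss Webster mice, 20–25 g, given peptide icv (10 μL in sterile water) or i.v.; 5 min later 1.0% AcOH (10 mL/kg) i.p. Doses 0, 0.25–50 nmol. Writhes counted for 10 min; % analgesia relative to vehicle controls, 10 mice per dose. AD50 and potency ratio with 95% CL by Litchfield–Wilcoxon.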

Mus musculus [2] = experiment: Lack of Motor Effect measured as the time taken by the mice to remain on the rotarod after 30 min interval of icv administration of compound; assay type: functional
Summary of the method: (§1)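 Male Swiss Webster mice pre-screened on a 2.5 cm rod at 8 rpm (two 1-min rounds; fallers excluded). Peptides (10 or 2.5 nmol) or water vehicle given icv, then mice placed on the rod for 2 min. Time on rod recorded as mean ± SE, groups of 10; Student's t-test.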

Mus musculus [3] = experiment: Lack of Motor Effect measured as the time taken by the mice to remain on the rotarod after 60 min interval of icv administration of compound; assay type: functional; summary of the method: as §1
Mus musculus [4] = experiment: Lack of Motor Effect measured as the time taken by the mice to remain on the rotarod after 15 min interval of icv administration of compound; assay type: functional; summary of the method: as §1
Rattus norvegicus = species: Rattus norvegicus; experiment: Compound was tested for inhibition against [3H]raclopride to Rat brain membranes; assay type: functional, Membrane
Summary of the method: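 Rat brain membranes (male Wistar, 250–300 g; 0.8 mg protein) in 5 mM Tris-HCl pH 7.4, incubated with 2.5 nM [3H]raclopride for 60 min at 22 °C alongside 9–12 peptide concentrations (10⁻¹⁰–10⁻⁴ M). Nonspecific binding defined with 10 μM (+)butaclamol. IC50 by nonlinear least-squares fit; mean ± SE of ≥3 experiments run in duplicate.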

Compound | AD50 (Mus musculus [1]) [nmol mouse-1] | Time (Mus musculus [2]) | Time (Mus musculus [3]) | Time (Mus musculus [4]) | IC50 (Rattus norvegicus) [µM]
C[C@@H]1NC(=O)CNC(=O)[C@@H](CCCN=C(N)N)NC(=O)[C@H](Cc2ccc(O)cc2)NC1=O [listing 1 of 2 here] | 1.35 | 120 | 120 | 107 | 
C[C@@H]1NC(=O)[C@@H](CCC(N)=O)NC(=O)CNC(=O)[C@@H](CCCN=C(N)N)NC1=O | 13.3 |  |  |  | 
C[C@H](NC(=O)[C@H](CCC(N)=O)NC(=O)CN)C(=O)N[C@@H](CCCN=C(N)N)C(=O)O (H-GQAR-OH) | 3.42 |  |  |  | 
NCC(=O)N[C@@H](CCC(N)=O)C(=O)NCC(=O)N[C@@H](CCCN=C(N)N)C(=O)O (H-GQGR-OH) | 25.9 |  |  |  | 
N=C(N)NCCC[C@H]1NC(=O)[C@H](Cc2ccc(O)cc2)NC(=O)[C@H](Cc2ccc(Cl)cc2)NC(=O)CNC1=O (cyclo(G[Phe(4-Cl)]Y[dR])) [listing 1 of 2 here] | 0.17 | 115.8 | 110.2 | 104.1 | 
N=C(N)NCCC[C@H]1NC(=O)[C@H](Cc2ccc(O)cc2)NC(=O)[C@H](Cc2ccc(Cl)cc2)NC(=O)CNC1=O (cyclo(G[Phe(4-Cl)]Y[dR])) [listing 2 of 2 here] |  |  |  |  | 0.89
NC(=O)CC[C@@H]1NC(=O)CNC(=O)[C@H](CCCN=C(N)N)NC(=O)[C@H](Cc2ccc(O)cc2)NC1=O | 2.26 |  |  |  | 4.91
NC(=O)CC[C@H]1NC(=O)CNC(=O)[C@H](CCCN=C(N)N)NC(=O)[C@H](Cc2ccc(O)cc2)NC1=O | 3.65 |  |  |  | 4.12
N=C(N)NCCC[C@H]1NC(=O)[C@H](Cc2ccc(O)cc2)NC(=O)[C@H](Cc2ccc(N)cc2)NC(=O)CNC1=O [listing 1 of 2 here] |  |  |  |  | 3.52
NC(=O)CC[C@H]1NC(=O)CNC(=O)[C@@H](CCCN=C(N)N)NC(=O)[C@H](Cc2ccc(O)cc2)NC1=O | 4.21 |  |  |  | 6.75
N=C(N)NCCC[C@H]1NC(=O)[C@H](Cc2ccc(O)cc2)NC(=O)[C@H](Cc2ccc(N)cc2)NC(=O)CNC1=O [listing 2 of 2 here] | 2.52 |  |  |  | 
C[C@@H]1NC(=O)CNC(=O)[C@@H](CCCN=C(N)N)NC(=O)[C@H](Cc2ccc(O)cc2)NC1=O [listing 2 of 2 here] |  |  |  |  | 2.33
C[C@@H]1NC(=O)[C@@H](CCC(N)=O)NC(=O)CNC(=O)[C@H](CCCN=C(N)N)NC1=O | 7.05 |  |  |  | 12.5

— ChEMBL document CHEMBL1145838, “Bioactive peptidic analogues and cyclostereoisomers of the minimal antinociceptive histogranin fragment-(7-10)” (J Med Chem, 2003)
